Measured values published in ChEMBL document CHEMBL4414584, “Targeting of Fumarate Hydratase from Mycobacterium tuberculosis Using Allosteric Inhibitors with a Dimeric-Binding Mode” (J Med Chem, 2019).
pIC50: −log10 of the molar value. In brackets after ≈: the same amount, converted by molar mass. Activity calls are given as the source filed them. The calls are words filed in the database; no cut-off is given here.

Key:
[1] = tested on: Mycobacterium tuberculosis; assay: Antimycobacterial activity against Mycobacterium tuberculosis H37Rv assessed as reduction in bacterial growth incubated for 2 weeks in 7H9/glucose media by 2-fold serial dilution method; type: functional; settings: for MIC: 336 h
Outline: (§1)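 H37Rv grown in the test medium to OD 0.2–0.4, diluted to OD 0.0002 and added 1:1 to a two-fold serial dilution series of compound. Plates incubated 37 °C for two weeks, then MIC determined.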

[2] = tested on: Mycobacterium tuberculosis; assay: Antimycobacterial activity against Mycobacterium tuberculosis H37Rv assessed as reduction in bacterial growth incubated for 2 weeks in GAST-Fe media by 2-fold serial dilution method; type: functional; settings: for MIC: 336 h; outline: as §1
[3] = tested on: Mycobacterium tuberculosis; assay: Antimycobacterial activity against Mycobacterium tuberculosis H37Rv assessed as reduction in bacterial growth incubated for 2 week in 7H9/ADC media by 2-fold serial dilution method; type: functional; settings: for MIC: 336 h; outline: as §1
[4] = tested on: Mycobacterium tuberculosis; assay: Antimycobacterial activity against Mycobacterium tuberculosis H37Rv assessed as reduction in bacterial growth incubated for 2 weeks in 7H9/DPPC media by 2-fold serial dilution method; type: functional; settings: for MIC: 336 h; outline: as §1
[5] = (§2) Inhibition of Mycobacterium tuberculosis fumarate hydratase expressed in Escherichia coli BL21(DE3) using fumaric acid as substrate preincubated for 5 mins followed by substrate addition incubated for 2 mins and measured at 24 secs interval for 10 mins by spectrometric method
Outline: (§3)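 Coupled assay: Mtb fumarase (33.3 nM) with citrate synthase, malate dehydrogenase, acetyl-CoA (267 µM) and NAD+ (200 µM) in 250 mM Tris pH 8.0, 5 mM MgCl2. Ligand in DMSO pre-equilibrated 5 min at 25 °C, then fumaric acid added. A340 read every 24 s over 10 min. Slope corrected by no-substrate control and normalised to uninhibited control.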

[6] = tested on: Mycobacterium tuberculosis; assay: as §2, with “BL21(DE3) at 50 uM” for “BL21(DE3)”, “method relative to control” for “method”; outline: as §3
[7] = tested on: Mycobacterium tuberculosis; assay: Binding affinity to Mycobacterium tuberculosis fumarate hydratase expressed in Escherichia coli BL21(DE3) assessed as change in melting temperature at 5 mM by Sypro orange dye based differential scanning fluorimetry
[8] = tested on: Mycobacterium tuberculosis; assay: Inhibition of Mycobacterium tuberculosis fumarate hydratase expressed in Escherichia coli BL21(DE3) at 100 to […] using fumaric acid as substrate preincubated for 5 mins followed by substrate addition incubated for 2 mins and measured at 24 secs interval for 10 mins by spectrometric method; outline: as §3
[9] = tested on: Mycobacterium tuberculosis; assay: Antimycobacterial activity against Mycobacterium tuberculosis H37Rv assessed as growth inhibition at 250 uM supplemented with fresh medium containing compound for every 3 days for 7 days relative to control; type: functional
[10] = tested on: Mycobacterium tuberculosis; assay: Binding affinity to Mycobacterium tuberculosis fumarate hydratase expressed in Escherichia coli BL21(DE3) assessed as change in melting temperature at 0.625 mM by Sypro orange dye based differential scanning fluorimetry
[11] = Inhibition of N-terminal His6-tagged Mycobacterium tuberculosis fumarate hydratase expressed in Escherichia coli BL21(DE3) using fumaric acid as substrate preincubated for 10 mins followed by substrate addition and measured immediately by fluorescence-based HTS assay

Row | Structure (SMILES) | Activity [1] | Activity [2] | Activity [3] | Activity [4] | pIC50 [5] | inhibition [6] [%] | other results
1 | COc1ccc(S(=O)(=O)N2CCSCC2)cc1NC(=O)Cc1n[nH]c(=O)c2ccccc12 | inactive | inactive | inactive | inactive | 5.33 |  | 
2 | COc1ccc(S(=O)(=O)N2CCc3cc(OC)c(OC)cc3C2)cc1NC(=O)Cc1n[nH]c(=O)c2ccccc12 | inactive | inactive | inactive | inactive | 5.47 |  | 
3 | COc1ccc2c(c1)CCN(S(=O)(=O)c1ccc(OC)c(NC(=O)Cc3n[nH]c(=O)c4ccccc34)c1)CC2 | inactive | inactive | inactive | inactive | 6.17 |  | 
4 | COc1ccc2[nH]cc(CC(=O)Nc3cc(S(=O)(=O)N4CCCCCC4)ccc3OC)c2c1 |  |  |  |  |  | 38 | MIC [1]: > 100 µM; MIC [2]: > 100 µM; MIC [3]: > 100 µM; MIC [4]: 12.5 µM (≈ 5.89 µg/mL)
5 | COc1ccc(S(=O)(=O)NCc2ccccc2)cc1NC(=O)Cc1n[nH]c(=O)c2ccccc12 |  |  |  |  |  | 53 | 
6 | COc1ccc(S(=O)(=O)N2CCCCCC2)cc1NC(=O)Cc1noc2ccccc12 |  |  |  |  |  | < 10 | 
7 | CNS(=O)(=O)c1ccc(OC)c(NC(C)=O)c1 |  |  |  |  |  |  | ΔTm [7]: -0.4 °C; inhibition [8]: inactive
8 | CNS(=O)(=O)c1ccc(OC)c(NC(=O)Cc2n[nH]c(=O)c3ccccc23)c1 |  |  |  |  | 4.24 |  | 
9 | COc1ccc(S(=O)(=O)N2CCCCC2)cc1NC(=O)Cc1n[nH]c(=O)c2ccccc12 | inactive | inactive | inactive | inactive | 5.36 |  | 
10 | COc1ccc(S(=O)(=O)N2CCCCCC2)cc1N |  |  |  |  |  |  | ΔTm [7]: -0.7 °C; inhibition [8]: inactive
11 | Nc1cc(S(=O)(=O)N2CCCCCC2)ccc1O |  |  |  |  |  |  | ΔTm [7]: -1.6 °C; inhibition [8]: inactive
12 | COc1ccc(S(=O)(=O)N2CCCCCC2)cc1NC(=O)Cn1cnc2ccccc21 |  |  |  |  |  | < 10 | 
13 | COc1ccc(S(=O)(=O)N2CCCCCC2)cc1NC(=O)Cc1ccncc1 | inactive | inactive | inactive | inactive |  | < 10 | 
14 | COc1ccc(C(=O)N2CCCCCC2)cc1NC(=O)Cc1n[nH]c(=O)c2ccccc12 |  |  |  |  |  | 14 | 
15 | COc1ccc(S(=O)(=O)N2CCOCC2)cc1NC(=O)Cc1n[nH]c(=O)c2ccccc12 | inactive | inactive | inactive | inactive | 4.92 |  | 
16 | O=C(Cc1nnc(O)c2ccccc12)Nc1cccc(S(=O)(=O)N2CCCCCC2)c1 |  |  |  |  |  | 16 | 
17 | COc1ccccc1NC(=O)Cc1n[nH]c(=O)c2ccccc12 |  |  |  |  |  |  | ΔTm [7]: -0.4 °C; inhibition [8]: inactive
18 | COc1ccc(S(=O)(=O)N2CCCCCC2)cc1 |  |  |  |  |  |  | ΔTm [7]: 0.1 °C; inhibition [8]: inactive
19 | CC(=O)Nc1cccc(S(=O)(=O)N2CCCCCC2)c1 |  |  |  |  |  |  | ΔTm [7]: -0.4 °C; inhibition [8]: inactive

Row | Structure (SMILES) | Activity [1] | Activity [2] | Activity [3] | Activity [4] | pIC50 [5] | inhibition [6] [%] | other results
20 | Cc1ccc(S(=O)(=O)N2CCCCCC2)cc1NC(=O)Cc1n[nH]c(=O)c2ccccc12 |  |  |  |  |  | < 10 | 
21 | COc1ccc(S(=O)(=O)N2CCS(=O)(=O)CC2)cc1NC(=O)Cc1n[nH]c(=O)c2ccccc12 | inactive | inactive | inactive | inactive | 4.89 |  | 
22 | COc1ccc(S(=O)(=O)N2CCN(C)CC2)cc1NC(=O)Cc1n[nH]c(=O)c2ccccc12 | inactive | inactive | inactive | inactive | 4.42 |  | 
23 | COc1ccc(S(=O)(=O)Nc2ccccc2)cc1NC(=O)Cc1n[nH]c(=O)c2ccccc12 | inactive | inactive | inactive | inactive | 4.77 |  | 
24 | Nc1cccc(S(=O)(=O)N2CCCCCC2)c1 |  |  |  |  |  |  | ΔTm [7]: -1.2 °C; inhibition [8]: inactive
25 | COc1ccc(S(=O)(=O)N2CCCCCC2)cc1NC(=O)Cc1ccnc2ccccc12 | inactive | inactive | inactive | inactive | 5.39 | 86 | 
26 | COc1ccc(S(=O)(=O)N2CCCCCC2)cc1NC(C)=O |  |  |  |  |  |  | ΔTm [7]: -0.6 °C; inhibition [8]: inactive
27 | COc1ccc(S(=O)(=O)N2CCc3ccccc3CC2)cc1NC(=O)Cc1n[nH]c(=O)c2ccccc12 | inactive | inactive | inactive | inactive | 6.17 |  | 
28 | COc1ccc(S(=O)(=O)N2CCCCCC2)cc1NC(=O)CCc1c[nH]c2ccccc12 |  |  |  |  |  | 12 | MIC [1]: 25 µM (≈ 11.4 µg/mL); MIC [2]: > 100 µM; MIC [3]: > 100 µM; MIC [4]: 9.4 µM (≈ 4.28 µg/mL)
29 | COc1ccc(S(=O)(=O)N2CCCCCCC2)cc1NC(=O)Cc1n[nH]c(=O)c2ccccc12 |  |  |  |  | 5.40 |  | MIC [1]: 25 µM (≈ 12.1 µg/mL); MIC [2]: > 100 µM; MIC [3]: > 100 µM; MIC [4]: 19 µM (≈ 9.21 µg/mL)
30 | COc1ccc(S(=O)(=O)N2CC3CC(C2)c2ccccc23)cc1NC(=O)Cc1n[nH]c(=O)c2ccccc12 |  |  |  |  |  | 44 | 
31 | COc1ccc(S(=O)(=O)N2CCCCCC2)cc1NC(=O)Cc1c[nH]c2ccccc12 |  |  |  |  |  | 27 | MIC [1]: 100 µM (≈ 44.2 µg/mL); MIC [2]: > 100 µM; MIC [3]: > 100 µM; MIC [4]: 9.4 µM (≈ 4.15 µg/mL)
32 | CCOC(=O)Cc1nnc(O)c2ccccc12 |  |  |  |  |  |  | ΔTm [7]: -0.6 °C; inhibition [8]: inactive
33 | COc1ccc(S(=O)(=O)N2CCc3ccccc3C2)cc1NC(=O)Cc1n[nH]c(=O)c2ccccc12 | inactive | inactive | inactive | inactive | 5.66 |  | 
34 | COc1ccc(S(=O)(=O)N2CCCCCC2)cc1NC(=O)Cc1cccc2ccccc12 | inactive | inactive | inactive | inactive |  | 21 | 
35 | COc1ccc(S(=O)(=O)N2CCCCCC2)cc1NC(=O)Cc1nnc(O)c2ccccc12 |  |  |  |  | 5.70 | > 90 | growth inhibition (GI) [9]: 65%; MIC [1]: > 100 µM; ΔTm [10]: 3.9 °C; MIC [2]: > 100 µM; pIC50 [11]: 5.60; MIC [3]: > 100 µM; MIC [4]: > 100 µM
36 | COc1ccc(S(=O)(=O)N2CCCCCC2)cc1NC(=O)Cc1coc2ccccc12 |  |  |  |  |  | < 10 | MIC [1]: 9.4 µM (≈ 4.16 µg/mL); MIC [2]: > 100 µM; MIC [3]: > 100 µM; MIC [4]: 6.3 µM (≈ 2.79 µg/mL)
37 | O=C(O)Cc1nnc(O)c2ccccc12 |  |  |  |  |  |  | ΔTm [7]: -0.4 °C; inhibition [8]: inactive
